Assay outcomes (PubChem)
The list is not random: actives were taken first. Their share in the collection is about 2.3%.
TRPC4 potent: TRPC4 (mouse) allosteric potentiation | Q9QUQ5 | HEK293 TRPC4beta/mu-opioid, DAMGO EC20, Fluo-4 Ca2+ flux; active compounds read high | B-score at 10 µM | 310,000 tested, 0.42% active;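 active means B-score of calcium response area above 5 SD of library B-scores, with initial fluorescence ratio within 5 SD of library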
Target sequence (Q9QUQ5 whole entry, looked up): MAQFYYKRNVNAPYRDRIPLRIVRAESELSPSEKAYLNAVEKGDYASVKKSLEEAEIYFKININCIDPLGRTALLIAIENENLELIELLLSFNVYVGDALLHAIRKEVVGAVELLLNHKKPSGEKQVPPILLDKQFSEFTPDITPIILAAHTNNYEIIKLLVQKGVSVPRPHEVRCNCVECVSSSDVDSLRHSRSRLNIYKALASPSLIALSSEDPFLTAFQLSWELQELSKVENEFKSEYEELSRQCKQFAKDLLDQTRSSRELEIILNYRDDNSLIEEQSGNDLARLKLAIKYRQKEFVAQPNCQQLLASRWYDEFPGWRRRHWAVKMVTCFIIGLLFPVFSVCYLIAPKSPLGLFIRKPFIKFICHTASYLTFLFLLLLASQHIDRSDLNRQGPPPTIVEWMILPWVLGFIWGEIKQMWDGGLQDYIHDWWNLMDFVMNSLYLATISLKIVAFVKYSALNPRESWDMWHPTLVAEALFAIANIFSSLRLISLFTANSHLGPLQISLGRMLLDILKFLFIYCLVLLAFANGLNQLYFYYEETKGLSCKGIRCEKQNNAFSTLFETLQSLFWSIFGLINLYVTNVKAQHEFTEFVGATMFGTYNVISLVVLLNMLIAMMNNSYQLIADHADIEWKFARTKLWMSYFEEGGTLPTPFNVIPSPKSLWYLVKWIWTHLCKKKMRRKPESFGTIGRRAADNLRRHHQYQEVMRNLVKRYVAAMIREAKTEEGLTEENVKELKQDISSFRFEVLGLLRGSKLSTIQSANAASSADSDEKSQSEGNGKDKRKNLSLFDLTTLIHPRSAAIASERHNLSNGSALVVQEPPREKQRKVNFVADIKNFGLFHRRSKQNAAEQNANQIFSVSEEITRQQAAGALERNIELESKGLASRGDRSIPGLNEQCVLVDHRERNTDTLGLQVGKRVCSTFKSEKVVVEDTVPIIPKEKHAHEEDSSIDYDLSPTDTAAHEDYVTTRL
TRPC4 agonist: opens the mouse TRPC4 cation channel. B-score at 10 µM. HEK293 TRPC4beta/mu-opioid, Fluo4 calcium fluorescence; active compounds read high. Q9QUQ5. 310,000 tested, 0.49% active;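 active means B-score above 5 SD of library B-scores, and initial fluorescence ratio not above library mean plus 5 SD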;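 further: positive B-score marks a calcium rise read as TRPC4 activation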
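System – HEK293 cells stably co-expressing mouse TRPC4beta and mu-opioid receptor · Signal – Fluo4 calcium-sensitive dye fluorescence, kinetic, 1 Hz baseline · Benchmarks – buffer (low) and maximal DAMGO (high) · Read-out – B score of integrated fluorescence ratio per well · Incubation – dye loading 45 min room temperature, 110 s kinetic read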
TRPC6 inh: blocks the mouse TRPC6 cation channel. Q61143. B-score at 10 µM. 310,000 tested, 1.1% active. HEK293-TRPC6, membrane potential dye, ACh-evoked depolarization; active compounds read low;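 active means B-score under library mean minus 3 SD, initial fluorescence not abnormally high, positive integrated signal ratio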;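 further: B-score derived from integrated fluorescence ratio over the kinetic read; more negative B-score means stronger inhibition of depolarization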
TRPC4 block: blocks the mouse TRPC4 cation channel | Q9QUQ5 | HEK293 TRPC4beta/mu-opioid, DAMGO-evoked Fluo4 calcium flux; active compounds read low | B-score at 10 µM | 300,000 tested, 0.39% active;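 active means B-score over 3 SD under the library average, no early fluorescence shift, positive overall ratio signal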
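test system = HEK293 cells with stable TRPC4beta plus mu-opioid receptor expression | detection = Fluo4 Ca2+ flux fluorescence | read-out = integrated fluorescence ratio relative to baseline, converted to per-well B score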
TRPC6 act: activates the mouse TRPC6 cation channel. 310,000 tested, 0.13% active. Q61143. B-score at 10 µM. HEK293-TRPC6 membrane potential dye fluorescence; active compounds read high. AID 2550;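 active means B-score of the integrated fluorescence ratio above library mean plus 3 SD, and starting fluorescence ratio within library mean plus 5 SD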;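 further: higher score means more depolarization so channel activation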
TRPC4 sel inh 2: second check of whether TRPC6 inhibitors also affect mouse TRPC4 | shares compounds with TRPC6 inh | 920 tested, 42% active | inhibition, % at 10 µM | AID 2776 | HEK293 TRPC4/MOR, membrane potential dye fluorescence; channel activated by saturating DAMGO dose;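 active means compounds whose fluorescence signal differed from control wells by over 3 SD, either direction, in both duplicate plates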
TRPC4 spec: mouse TRPC4 off-target activity of TRPC6 inhibitors; HEK293 TRPC4/mu-opioid, membrane potential fluorescence; shares compounds with TRPC6 inh; activity change, negative = inhibition, % at 10 µM; AID 2777; 920 tested, 61% active;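 active means rise or fall in signal beyond 3 SD of buffer-only wells in both replicate plates, either sign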;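 further: integrated kinetic ratio of fluorescence range over baseline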
HEK293 MPD ctr 2-1: parental HEK293 nonspecific activity of TRPC6 inhibitors, second screen. shares compounds with TRPC6 inh. parental HEK293 membrane potential dye fluorescence; maximal acetylcholine challenge after compound addition. signal change vs control, % at 10 µM. 920 tested, 31% active;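 active means membrane potential signal moving either way by over 3 SD of the maximum-effect control, in both duplicate plates, meaning non-specific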
HEK293 MPD ctr-1: parental HEK293 nonspecific activity of TRPC6 inhibitors. shares compounds with TRPC6 inh. membrane potential signal change, % at 10 µM. 920 tested, 60% active. AID 2780. parental HEK293 membrane potential dye fluorescence;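 active means membrane potential signal shifting up or down by more than 3 SD of buffer-only wells, on both duplicate plates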
HEK293 MPD ctr-2: counter-screen for TRPC6 modulators: effect in parental HEK293 cells. 2,400 tested, 51% active. membrane potential dye fluorescence. membrane potential signal change, % at 10 µM. shares compounds with TRPC6 inh;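 active means membrane potential signal moves up or down beyond 5 SD from buffer-only wells, on both duplicate plates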
HEK293 MPD ctr 2-2: second counter-screen for TRPC6 modulators: effect in parental HEK293 cells; AID 488926; membrane potential dye fluorescence; after compound, maximal acetylcholine stimulation; inhibition, % at 10 µM; 2,400 tested, 14% active; shares compounds with TRPC6 inh;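 active means membrane potential signal drops by more than 5 SD from the mean control signal, in both duplicate plates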
TRPC4 ctr mod: mouse TRPC4 off-target activity of TRPC6 modulators; HEK293 TRPC4/mu-opioid, membrane potential fluorescence; shares compounds with TRPC6 inh; 2,400 tested, 69% active; percent change from control (negative = decrease, positive = increase), % at 10 µM;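 active means membrane potential signal moved up or down beyond 5 SD of buffer control wells, in both duplicate plates, actives on both sides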
TRPC4 ctr inh 2: second selectivity test of TRPC6 modulators against mouse TRPC4; inhibition, % at 10 µM; 2,400 tested, 55% active; shares compounds with TRPC6 inh; AID 488928; HEK293 TRPC4/mu-opioid, membrane potential dye fluorescence; stimulated with maximal-effect DAMGO;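 active means drop in membrane potential signal beyond 5 SD of the control wells in both duplicate plates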;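 further: TRPC4 counter screen for TRPC6 hits run under conditions tuned for TRPC6 not TRPC4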
TRPC6 inh conf: confirmation of mouse TRPC6 inhibitors | shares compounds with TRPC6 inh | 3,300 tested, 43% active | inhibition, % at 10 µM | HEK293-TRPC6, membrane potential dye, ACh-evoked depolarization;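 active means fluorescence ratio falls more than 5 SD below the full-stimulation control mean, in both duplicate runs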;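 further: integrated fluorescence ratio of peak minus minimum over baseline after agonist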
TRPC6 act conf: confirmation of mouse TRPC6 activators; shares compounds with TRPC6 inh; HEK293-TRPC6 membrane potential dye fluorescence, FDSS; activation, % at 10 µM; 2,800 tested, 11% active;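 active means ratio signal rise beyond 5 SD above unstimulated control wells' mean, seen in both duplicate runs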
Large screens that a line does not name were inactive (follow-up assays come after a bar, where shown).

CCOC(=O)c1c(NC(=O)CSc2ncccn2)sc2c1CCN(Cc1ccccc1)C2	TRPC6 inh -5.5 | HEK293 MPD ctr-2 inactive | HEK293 MPD ctr 2-2 inactive | TRPC4 ctr mod -20% | TRPC4 ctr inh 2 35% | TRPC6 inh conf inactive | TRPC6 act conf inactive
CCOC(=O)c1c(S(=O)(=O)NCC(=O)Nc2cccc(F)c2)c(C)n(C)c1C	none
CCC(=O)Nc1cccc(-c2cnc3ccccc3n2)c1	TRPC6 inh -5.6 | HEK293 MPD ctr-2 inactive | HEK293 MPD ctr 2-2 inactive | TRPC4 ctr mod inactive | TRPC4 ctr inh 2 inactive | TRPC6 inh conf inactive | TRPC6 act conf inactive
Cc1ccccc1N(C(=O)c1snc(C(N)=O)c1N)C(C(=O)NCc1ccccc1)c1ccc(O)cc1 (stereo unspecified)	none
CNS(=O)(=O)c1cc(Cl)ccc1Sc1ccccc1C(=O)O	none
CC(C)c1ccc(S(=O)(=O)N2CCN(C(=O)c3ccco3)CC2)cc1	TRPC6 inh -11.3, TRPC6 act 11.7 | HEK293 MPD ctr-2 inactive | HEK293 MPD ctr 2-2 inactive | TRPC4 ctr mod 11.5% | TRPC4 ctr inh 2 inactive | TRPC6 inh conf 105.5% | TRPC6 act conf 122.5%
CC(=O)c1ccc2cccc3c2c1N=CN3C	TRPC6 inh -8.92 | HEK293 MPD ctr-2 -146.5% | HEK293 MPD ctr 2-2 68.0% | TRPC4 ctr mod -65.5% | TRPC4 ctr inh 2 50.0% | TRPC6 inh conf 50.5% | TRPC6 act conf inactive
Cc1cc(N2CCN(C)CC2)nc2ccc(NC(=O)CCC(=O)NCCCOC(C)C)cc12	none
CCN(CC)CCN(C(=O)C1=COCCO1)c1nc2ccc(C)cc2s1	none
COc1cccc(C2c3c(C)nn(-c4ccc([N+](=O)[O-])cc4)c3N=C3C(=O)Nc4ccccc4N32)c1 (stereo unspecified)	TRPC6 inh -5.7 | HEK293 MPD ctr-2 inactive | HEK293 MPD ctr 2-2 inactive | TRPC4 ctr mod inactive | TRPC4 ctr inh 2 54% | TRPC6 inh conf inactive | TRPC6 act conf inactive
CCN(CC)CCCN(C(=O)c1ccccc1F)c1nc(-c2ccc(OC)cc2)cs1	TRPC6 inh -7.12 | TRPC4 sel inh 2 47.0% | TRPC4 spec inactive | HEK293 MPD ctr 2-1 inactive | HEK293 MPD ctr-1 -0.1% | TRPC6 inh conf 51.2% | TRPC6 act conf inactive
O=C1S/C(=C/c2ccc(N3CCOCC3)o2)C(=O)N1Cc1c(F)cccc1Cl	TRPC6 act 16.8 | HEK293 MPD ctr-2 inactive | HEK293 MPD ctr 2-2 inactive | TRPC4 ctr mod 100.0% | TRPC4 ctr inh 2 inactive | TRPC6 inh conf inactive | TRPC6 act conf inactive
CCC(C)Sc1ccc(-c2nc3cnccn3c2NC2CCCCC2)cc1 (stereo unspecified)	none
Cc1ccc(SCCCn2cnc3ccccc3c2=O)cc1	none
O=C(CCC1CCCN(Cc2cccc(Cl)c2)C1)NCc1ccccc1F (stereo unspecified)	none
O=S(=O)(c1ccccc1)N1CCN(c2ccccc2)CC1	none
COc1ccc(NC(=O)CNC(=O)Cc2cccc3ccccc23)c(OC)c1	none
COc1ccc(OC)c(CNc2ncc(-c3ccc(F)cc3)n2C)c1	TRPC6 inh -5.31 | HEK293 MPD ctr-2 inactive | HEK293 MPD ctr 2-2 inactive | TRPC4 ctr mod inactive | TRPC4 ctr inh 2 67.5% | TRPC6 inh conf 57.0% | TRPC6 act conf inactive
O=C(Nc1ccc(Cl)c(C(F)(F)F)c1)NC1CC2CCCC(C1)N2C1CC1 (stereo unspecified)	none
C/C(=N\NC(=O)c1cc(Br)ccc1O)c1cccc(NC(=O)c2ccccc2F)c1	none
O=[N+]([O-])c1ccc2nc(-c3ccncc3)[nH]c2c1	TRPC6 inh -6.36 | HEK293 MPD ctr-2 -304.5% | HEK293 MPD ctr 2-2 59.5% | TRPC4 ctr mod -52.0% | TRPC4 ctr inh 2 35.5% | TRPC6 inh conf inactive | TRPC6 act conf inactive
Cc1ccc[n+](CC(=O)c2cc3ccccc3oc2=O)c1	TRPC6 inh -6.5 | HEK293 MPD ctr-2 -76.0% | HEK293 MPD ctr 2-2 inactive | TRPC4 ctr mod -21.5% | TRPC4 ctr inh 2 inactive | TRPC6 inh conf 70.5% | TRPC6 act conf inactive
O=[N+]([O-])c1ccccc1S(=O)(=O)N1CCN(Cc2cc3c(cc2O)OCO3)CC1	none
O=[N+]([O-])c1cccc2c(N3CCCC3)ccnc12	TRPC6 inh -8.9 | HEK293 MPD ctr-2 -360% | HEK293 MPD ctr 2-2 95% | TRPC4 ctr mod -44% | TRPC4 ctr inh 2 56% | TRPC6 inh conf 70% | TRPC6 act conf inactive
COc1ccc(CNCC(O)COc2ccc(C(C)(C)c3ccccc3)cc2)cc1 (stereo unspecified)	none
CN1CCCc2cc(C=O)ccc21	TRPC6 inh -7.9 | TRPC4 sel inh 2 inactive | TRPC4 spec -8.7% | HEK293 MPD ctr 2-1 inactive | HEK293 MPD ctr-1 inactive | TRPC6 inh conf inactive | TRPC6 act conf inactive
COc1ccc(Cl)cc1C(=O)CSc1nc(N)cc(N)n1	TRPC6 inh -8.54, TRPC6 act 12.6 | HEK293 MPD ctr-2 inactive | HEK293 MPD ctr 2-2 inactive | TRPC4 ctr mod inactive | TRPC4 ctr inh 2 inactive | TRPC6 inh conf 71.5% | TRPC6 act conf 173.0%
N#C/C(=C\c1c(N2CCN(c3ccccc3)CC2)nc2ccccn2c1=O)S(=O)(=O)c1ccccc1	none
CCCCC[C@H]1CN(Cc2ccccc2)C(=O)[C@@H]1CC(=O)NCc1ccccc1	none
CC1(C)CC(=O)C=C(Nc2ccc(OCC(F)(F)C(F)F)cc2)C1	none
